Format in all cases: cell-based
Experiment [1] has as its system NCI-H520. In words: MTT cytotoxicity assay, NCI-H520. Particulars: read-out: IC50, NCI-H520. In a few lines: (§1)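 Cells were grown at 37 °C in 5% CO2: HeLa and NRK-52E in DMEM, NCI-H520 in RPMI, each with 10% heat-inactivated FBS plus penicillin/streptomycin/amphotericin B. They were seeded at 10^4 cells/well in triplicate and left 24 h. Test compound (5–300 μM) was added for 24 h, then removed with a PBS wash. MTT was added for 3 h, formazan dissolved in DMSO, and A570 read. IC50 came from nonlinear regression of survival curves, shown as mean ± SE of triplicate independent analyses.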
Background: Tetrazolium dyes change colour on reduction, which living cells bring about.

Experiment [2] deals with HeLa. In words: MTT cytotoxicity assay, HeLa. Particulars: read-out: IC50, HeLa. An outline of the steps: as §1
The test system of another experiment is NRK-52E. In words: MTT cytotoxicity assay, NRK-52E. Particulars: read-out: IC50, NRK-52E, 24 h treatment, normal rat kidney epithelial cell line. An outline of the steps:
as §1

The test system of experiment [3] is NCI-H520. In words: Apoptosis, Muse Annexin V & Dead cell kit, NCI-H520. Particulars: IC50 dose; untreated 7.15%.
For experiment [4], the system named is HeLa. In words: Apoptosis, Muse Annexin V & Dead cell kit, HeLa. Particulars: IC50 dose (12.59 μM 4a, 11.26 μM 7b), 24 h; untreated 8.05%.
Setting [5] is: MTT, 24 h treatment, mean of three independent experiments.

By IC50 is commonly meant the point on the concentration scale where inhibition reaches its midpoint.

Where two headings read alike, the source gives them in different places.

As to `O=c1[nH]cc(F)c(=O)[nH]1` [5-Fluorouracil, reference compound], the IC50 in the experiment on NCI-H520 [1] (Homo sapiens, NCI-H520, 24 h) amounted to 8.36 ± 0.45 µM; in the experiment on HeLa [2] (Homo sapiens, HeLa, 24 h), 55.7 ± 2.1 µM.
For `N.N.[Cl][Pt][Cl]` [Cis-platin, reference compound], the IC50 amounted to 12.9 ± 0.4 µM with NRK-52E, 10.4 ± 1.35 µM with NCI-H520 [1] (setting [5]) and 7.75 ± 0.42 µM with HeLa [2] (setting [5]).
For the compound `CCn1c2ccccc2c2cc(/C=C/C(=O)c3cc4ccccc4oc3=O)ccc21` [Compound 3a, (E)-3-(3-(9-Ethyl-9H-carbazol-3-yl)acryloyl)-2H-chromen-2-one], the IC50 turned out to be 120 ± 3.78 µM in the experiment with NCI-H520 [1] (Homo sapiens, NCI-H520, 24 h) and 132 ± 5.16 µM in the experiment with HeLa [2] (Homo sapiens, HeLa, 24 h).
For `CCn1c2ccccc2c2cc(/C=C/C(=O)c3cc4cccc(OC)c4oc3=O)ccc21` [Compound 3b, (E)-3-(3-(9-Ethyl-9H-carbazol-3-yl)acryloyl)-8-methoxy-2H-chromen-2-one], the IC50 with NCI-H520 [1] (Homo sapiens, NCI-H520, 24 h) was determined as 103 ± 4.78 µM; in the experiment with HeLa [2] (Homo sapiens, HeLa, 24 h) it was 119 ± 6.88 µM.
For `CCn1c2ccccc2c2cc(/C=C/C(=O)c3cc4c(ccc5ccccc54)oc3=O)ccc21` [Compound 3c, (E)-2-(3-(9-Ethyl-9H-carbazol-3-yl)acryloyl)-3H-benzo[f]chromen-3-one], in that order: 133 ± 4.75 µM and 142 ± 7.77 µM.
Turning to `CCn1c2ccccc2c2cc(C3CC(c4cc5ccccc5oc4=O)=NN3C(N)=O)ccc21` (stereo not drawn) [Compound 4a, 5-(9-Ethyl-9H-carbazol-3-yl)-3-(2-oxo-2H-chromen-3-yl)-4,5-dihydro-1H-pyrazole-1-carboxamide], the “apoptotic cell death, NCI-H520” value with NCI-H520 [3] turned out to be 18%. The IC50 is 11.3 ± 0.45 µM in the experiment on NCI-H520 [1] (Homo sapiens, NCI-H520, 24 h) and 12.59 ± 0.1 µM in the experiment on HeLa [2] (Homo sapiens, HeLa, 24 h). Further, the “apoptotic cells, HeLa” value in the experiment on HeLa [4] is listed as 25.5%.
Turning to `CCn1c2ccccc2c2cc(C3CC(c4cc5cccc(OC)c5oc4=O)=NN3C(N)=O)ccc21` (stereo not drawn) [Compound 4b, 5-(9-Ethyl-9H-carbazol-3-yl)-3-(8-methoxy-2-oxo-2H-chromen-3-yl)-4,5-dihydro-1H-pyrazole-1-carboxamide], the IC50 came out at 22.5 ± 2.15 µM in the experiment on NCI-H520 [1] (Homo sapiens, NCI-H520, 24 h) and 29.8 ± 1.85 µM in the experiment on HeLa [2] (Homo sapiens, HeLa, 24 h).
In the case of `CCn1c2ccccc2c2cc(C3CC(c4cc5c(ccc6ccccc65)oc4=O)=NN3C(N)=O)ccc21` (stereo not drawn) [Compound 4c, 5-(9-Ethyl-9H-carbazol-3-yl)-3-(3-oxo-3H-benzo[f]chromen-2-yl)-4,5-dihydro-1H-pyrazole-1-carboxamide], the IC50 with NCI-H520 [1] (Homo sapiens, NCI-H520, 24 h) is 55.6 ± 1.93 µM; with HeLa [2] (Homo sapiens, HeLa, 24 h) it was 43.5 ± 1.02 µM.
Taken in the same sequence, the figures for `CCn1c2ccccc2c2cc(C3CC(c4cc5ccccc5oc4=O)=NN3c3ccccc3)ccc21` (stereo not drawn) [Compound 5a, 3-(5-(9-Ethyl-9H-carbazol-3-yl)-1-phenyl-4,5-dihydro-1H-pyrazol-3-yl)-2H-chromen-2-one] were 81.2 ± 1.46 µM and 92.5 ± 4.25 µM.
Taken in the same sequence, the figures for `CCn1c2ccccc2c2cc(C3CC(c4cc5cccc(OC)c5oc4=O)=NN3c3ccccc3)ccc21` (stereo not drawn) [Compound 5b, 3-(5-(9-Ethyl-9H-carbazol-3-yl)-1-phenyl-4,5-dihydro-1H-pyrazol-3-yl)-8-methoxy-2H-chromen-2-one] were 62.7 ± 1.63 µM and 39 ± 0.46 µM.
For `CCn1c2ccccc2c2cc(C3CC(c4cc5c(ccc6ccccc65)oc4=O)=NN3c3ccccc3)ccc21` (stereo not drawn) [Compound 5c, 2-(5-(9-Ethyl-9H-carbazol-3-yl)-1-phenyl-4,5-dihydro-1H-pyrazol-3-yl)-3H-benzo[f] chromen-3-one], in that order: 83.6 ± 1.2 µM and 55 ± 0.96 µM.
Turning to `CCn1c2ccccc2c2cc(C3CC(c4cc5ccccc5oc4=O)=NN3c3ccc(C)cc3)ccc21` (stereo not drawn) [Compound 6a, 3-(5-(9-Ethyl-9H-carbazol-3-yl)-1-(p-tolyl)-4,5-dihydro-1H-pyrazol-3-yl)-2H-chromen-2-one], the half-maximal inhibitory concentration (IC50) was determined as 38.3 ± 0.78 µM in the experiment with NCI-H520 [1] (Homo sapiens, NCI-H520, 24 h) and 67 ± 1.87 µM in the experiment with HeLa [2] (Homo sapiens, HeLa, 24 h).
For `CCn1c2ccccc2c2cc(C3CC(c4cc5cccc(OC)c5oc4=O)=NN3c3ccc(C)cc3)ccc21` (stereo not drawn) [Compound 6b, 3-(5-(9-Ethyl-9H-carbazol-3-yl)-1-(p-tolyl)-4,5-dihydro-1H-pyrazol-3-yl)-8-methoxy-2H-chromen-2-one], in that order: 30 ± 0.33 µM and 30.8 ± 0.5 µM.
For `CCn1c2ccccc2c2cc(C3CC(c4cc5c(ccc6ccccc65)oc4=O)=NN3c3ccc(C)cc3)ccc21` (stereo not drawn) [Compound 6c, 2-(5-(9-Ethyl-9H-carbazol-3-yl)-1-(p-tolyl)-4,5-dihydro-1H-pyrazol-3-yl)-3H-benzo[f] chromen-3-one], in that order: 61.7 ± 1.48 µM and 57.5 ± 1.32 µM.
Taken in the same sequence, the figures for `CCn1c2ccccc2c2cc(C3CC(c4cc5ccccc5oc4=O)=NN3c3cccc(Cl)c3)ccc21` (stereo not drawn) [Compound 7a, 3-(1-(3-Chlorophenyl)-5-(9-ethyl-9H-carbazol-3-yl)-4,5-dihydro-1H-pyrazol-3-yl)-2H-chromen-2-one] were 14.3 ± 0.21 µM and 33.4 ± 0.64 µM.
Take `CCn1c2ccccc2c2cc(C3CC(c4cc5cccc(OC)c5oc4=O)=NN3c3cccc(Cl)c3)ccc21` (stereo not drawn) [Compound 7b, 3-(1-(3-Chlorophenyl)-5-(9-ethyl-9H-carbazol-3-yl)-4,5-dihydro-1H-pyrazol-3-yl)-8-methoxy-2H-chromen-2-one]: in the experiment with NCI-H520 [3], the “apoptotic cell death, NCI-H520” value was determined as 16.10%. Besides, the IC50 was found to be 9.13 ± 0.08 µM with NCI-H520 [1] (Homo sapiens, NCI-H520, 24 h) and 11.4 ± 0.24 µM with HeLa [2] (Homo sapiens, HeLa, 24 h). In the experiment with HeLa [4], the “apoptotic cells, HeLa” value turned out to be 24%.
As for `CCn1c2ccccc2c2cc(C3CC(c4cc5c(ccc6ccccc65)oc4=O)=NN3c3cccc(Cl)c3)ccc21` (stereo not drawn) [Compound 7c, 2-(1-(3-Chlorophenyl)-5-(9-ethyl-9H-carbazol-3-yl)-4,5-dihydro-1H-pyrazol-3-yl)-3H-benzo[f]chromen-3-one], the IC50 was found to be 20.8 ± 0.27 µM in the experiment on NCI-H520 [1] (Homo sapiens, NCI-H520, 24 h) and 29 ± 0.84 µM in the experiment on HeLa [2] (Homo sapiens, HeLa, 24 h).
Taken in the same sequence, the figures for `CCn1c2ccccc2c2cc(C3CC(c4cc5ccccc5oc4=O)=NN3C(C)=O)ccc21` (stereo not drawn) [Compound 8a, 3-(1-Acetyl-5-(9-ethyl-9H-carbazol-3-yl)-4,5-dihydro-1H-pyrazol-3-yl)-2H-chromen-2-one] were 62.5 ± 1.95 µM and 43.2 ± 0.52 µM.
Taken in the same sequence, the figures for `CCn1c2ccccc2c2cc(C3CC(c4cc5cccc(OC)c5oc4=O)=NN3C(C)=O)ccc21` (stereo not drawn) [Compound 8b, 3-(1-Acetyl-5-(9-ethyl-9H-carbazol-3-yl)-4,5-dihydro-1H-pyrazol-3-yl)-8-methoxy-2H-chromen-2-one] were 54.7 ± 0.65 µM and 76.8 ± 1.45 µM.
For `CCn1c2ccccc2c2cc(C3CC(c4cc5c(ccc6ccccc65)oc4=O)=NN3C(C)=O)ccc21` (stereo not drawn) [Compound 8c, 2-(1-Acetyl-5-(9-ethyl-9H-carbazol-3-yl)-4,5-dihydro-1H-pyrazol-3-yl)-3H-benzo[f]chromen-3-one], in that order: 77.61 ± 0.34 µM and 55.9 ± 1.3 µM.

The values are drawn from paper PMC9037808 (RSC Advances, 2021).
